This is a sample that favours compounds with a hit; in the whole collection about 0.72% have one here.
bIAP act: intestinal alkaline phosphatase (bovine) activation | purified bovine IAP, CDP-star luminescence, 30 min; stronger effect = higher value; fold of DMSO-control signal, blank-subtracted | activation factor at 20 µM | 0.17% of 200,000 active;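 active means activation factor of 2 or more at 20 µM, a signal rise over negative controls twice the positive control's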
hIAP inh: blocks human intestinal alkaline phosphatase; purified IAP, CDP-Star luminescence, 30 min; inhibition, % at 10 µM; 0.12% of 330,000 active;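 active means inhibition reaching a set limit with compound at 10 µM in the primary screen, cut at about 35% in these data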;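 further: plate controls were DMSO wells with enzyme for no effect and no-enzyme buffer wells for full effect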
Target sequence (P09923 whole entry, looked up): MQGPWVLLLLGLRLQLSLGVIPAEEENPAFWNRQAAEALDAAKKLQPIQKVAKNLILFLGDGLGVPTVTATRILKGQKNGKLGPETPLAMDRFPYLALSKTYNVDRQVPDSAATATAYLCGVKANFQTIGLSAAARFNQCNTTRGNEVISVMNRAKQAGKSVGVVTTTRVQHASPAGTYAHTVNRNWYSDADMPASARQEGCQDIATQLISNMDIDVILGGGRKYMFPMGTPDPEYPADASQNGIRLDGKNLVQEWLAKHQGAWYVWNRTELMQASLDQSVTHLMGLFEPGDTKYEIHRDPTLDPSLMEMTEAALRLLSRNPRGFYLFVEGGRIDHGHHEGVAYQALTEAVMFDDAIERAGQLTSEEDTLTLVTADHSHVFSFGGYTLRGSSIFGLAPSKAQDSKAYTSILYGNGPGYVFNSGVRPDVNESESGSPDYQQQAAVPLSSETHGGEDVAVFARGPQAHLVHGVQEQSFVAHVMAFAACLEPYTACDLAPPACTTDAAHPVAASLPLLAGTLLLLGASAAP
mIAP act: increases mouse intestinal alkaline phosphatase activity. muIAP, CDP-Star luminescence, 30 min; stronger effect = higher value; 1 = vehicle-only enzyme signal, 0 = enzyme-free wells. activation factor at 10 µM. 0.24% of 330,000 active. AID 2805;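 active means activation factor of at least 2 at 20 µM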
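also added = chemiluminescent substrate CDP-Star | test system = mouse IAP enzyme | signal = chemiluminescence readout | compound = DMSO-dissolved test compounds | incubation = 30 min at room temperature | benchmarks = DMSO wells, no-enzyme wells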
bIAP inh: blocks bovine intestinal alkaline phosphatase activity | purified bovine IAP, CDP-star luminescence, 30 min | 190,000 tested, under 10 active | AID 1019 | inhibition, % at 20 µM;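 active means over 50% inhibition of intestinal alkaline phosphatase at 20 µM in the single-dose screen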
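Assay system – bovine IAP enzyme · Quantity – bovine IAP at 1/65,000,000 final dilution · Detection – CDP-star luminescence signal · Times – 30 min reaction at room temperature · Also added – CDP-star substrate at 30 µM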
hIAP activ: human IAP activation; purified human IAP, CDP-Star luminescence, 30 min; stronger effect = higher value; 1 = vehicle-only enzyme, 0 = enzyme-free background; AID 2524; 0.16% of 330,000 active; activation factor at 10 µM;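 active means activation factor of the enzyme at least 2-fold when tested at 20 µM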
mIAP block: blocks mouse intestinal alkaline phosphatase; purified mouse IAP, CDP-Star luminescence, 30 min; inhibition, % at 10 µM; 0.2% of 330,000 active;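 active means inhibition of at least 40% at 10 µM in the primary screen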;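 further: plate controls were DMSO with enzyme for no effect and no enzyme wells for full effect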
The depositor's hits bear a star; i = inactive; nt = not tested or not shown.

SMILES	bIAP act	hIAP inh	mIAP act	bIAP inh	hIAP activ	mIAP block
Cc1ccc(S(=O)(=O)N(CC(=O)Nc2ccccc2)C(=O)N2CCN(C)CC2)cc1	nt	-12	1.1	nt	1.1	-6
CC(C)(Oc1ccc(-c2ccco2)cc1)C(=O)O	1	2	0.92	1	0.98	8
Cc1noc(-c2ccccc2)c1NC(=O)Nc1ccc(Cl)cc1	nt	-10	3.1*	nt	1.1	-206
CN(C(=O)COC(=O)c1ccc2c(c1)OCCO2)C1CCCCC1	nt	1	0.93	nt	0.99	7
S=C(NCc1ccccc1)Nc1ccc(Oc2ccccc2)cc1	nt	-12	3.8*	nt	1.1	-277
O=C(Nc1cccc(C(F)(F)F)c1)NC1CCN(S(=O)(=O)c2ccc(F)cc2)CC1	0.9	7	2.3*	12	0.93	-134
Cc1ccc(C(=O)N/C(=C/c2ccc(Cl)cc2)C(=O)Nc2cccc(C(=O)O)c2)cc1	2.2*	21	1.1	-119	0.79	-8
Nc1ccc(S(=O)(=O)NC(Cc2ccccc2)C(=O)O)cc1 (stereo unspecified)	nt	18	1	nt	0.82	0
Cc1ccc(S(=O)(=O)N2CCOCC2)cc1NC(=O)COC(=O)CSc1ccc(Br)cc1C	1	22	0.92	-1	0.78	8
COc1cc(OC)c(OC)cc1/C=N/NC(=O)c1cc(-c2cccn2C)n[nH]1	1.2	4	0.97	-22	0.96	3
CC1=NN2C(=N)/C(=C\c3ccc(SCc4ccccc4)o3)C(=O)N=C2S1	0.9	0	0.85	14	1	15
CC(=O)Nc1c(-c2cc(=O)oc3cc(C)ccc23)oc2ccccc12	nt	-9	0.9	nt	1.1	10
CC(C)(C)c1ccc(/C=N/NC(=S)Nc2cccnc2)cc1	1	-3	1	-3	1	-1
CCn1c(SCC(=O)Nc2nccs2)nnc1-c1ccccn1	nt	-18	1	nt	1.2	-4
CCSC(=O)N(CC)CC(=O)Nc1c(CC)cccc1CC	0.9	-8	1.1	10	1.1	-5
CN(Cc1ccccc1)C(=O)c1[nH]cnc1C(=O)Nc1ccc(Cl)cc1	nt	-46	0.97	nt	1.5	3
CC1CC(C)CN(S(=O)(=O)c2ccc(NC(=O)[C@@H]3CCCN3C(=O)c3cccs3)cc2)C1 (stereo partly specified)	nt	11	0.5	nt	0.89	50*
Cc1ccccc1-n1nc2c(c1NC(=O)c1ccc(S(=O)(=O)N(C)C)cc1)CSC2	1	1	0.55	1	0.99	46*
CCCN1C=CC(=C/C=C(\C#N)C(=O)OCC)C=C1	0.5	37*	0.74	49	0.63	26
COc1cc(NC(=O)CN(c2cc(C)cc(C)c2)S(=O)(=O)c2c(C)noc2C)cc(OC)c1	0.9	12	3*	10	0.88	-198
S=C(NCc1ccc2[nH]c3c(c2c1)CCCC3)Nc1ccccc1	0.9	0	2.2*	13	1	-123
C/C(=N\NC(=O)c1ccc(O)cc1)c1cccc(NC(=O)c2ccc(Cl)cc2)c1	nt	-13	1.1	nt	1.1	-5
N#Cc1sc2nc(-c3ccccc3)cc(-c3ccco3)c2c1N	0.9	4	0.52	11	0.96	48*
COc1ccc(-c2[nH]ncc2C2N=C(N)Nc3nc4ccccc4n32)cc1 (stereo unspecified)	2.2*	-57	1.2	-120	1.6	-24
CCCc1nc2ccccc2c(C(=O)N(CC)CC(=O)NCc2cccs2)c1CC	nt	-2	1	nt	1	-4
SMILES	bIAP act	hIAP inh	mIAP act	bIAP inh	hIAP activ	mIAP block
CCc1ccc(NC(=S)NC2CC3CCCC(C2)N3Cc2cccs2)cc1 (stereo unspecified)	1.6	-50	5.7*	-56	1.5	-470
Cc1ccn2c(=O)nc(SCC(=O)Nc3ccc4c(c3)OCCO4)nc2c1	nt	1	0.9	nt	0.99	10
CCN(C[C@H]1N[C@@](CC)(C(=O)OC)[C@H]2C(=O)N(Cc3ccccc3)C(=O)[C@@H]12)C(=O)c1ccc(C(C)(C)C)cc1	nt	4	0.92	nt	0.96	8
CN(Cc1ccccc1)C(=O)c1[nH]cnc1C(=O)NCc1ccccc1	nt	-23	0.94	nt	1.2	6
O=C(Nc1ccc(S(=O)(=O)N2CCCCC2)cc1)c1ccccc1Cl	0.8	14	1	19	0.86	-1
Cc1cccc(NC2=NC3(CCCCC3)N=C(N)N2)c1C	2.7*	5	1.2	-167	0.95	-16
